This is an account of results in ChEMBL document CHEMBL1147654, “Synthesis and pharmacological evaluation of novel 9- and 10-substituted cytisine derivatives. Nicotinic ligands of enhanced subtype selectivity” (J Med Chem, 2006).

As a reminder, the Emax is the greatest response seen or fitted, relative to the assay's reference. By Ki is commonly meant the dissociation constant of the complex between target and ligand, obtained from inhibition or displacement. Broadly, the inhibition is the change of the read-out against control, counted positive when it falls. Read a low inhibition as little suppression.

Where only a bound is given, the exact number is not on record here.

Test [1] deals with Neuronal acetylcholine receptor; alpha3/beta4 (Rattus norvegicus) (UniProt P04757+P12392). The test can be described thus: Efficacy at rat alpha3beta4 nACHR expressed in human HEK293 cells by rubidium efflux assay relative to nicotine. The test is classed as functional, cell-based. The gist of the method: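 Agonist-stimulated 86Rb+ efflux in KXα3β4R2 cells stably expressing rat α3β4 nAChRs. Mean ± standard error of three independent experiments, each in quadruplicate.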

Test [2] addresses T1, Neuronal acetylcholine receptor; alpha4/beta2 (Rattus norvegicus) (UniProt P09483+P12390). Nature of the test: Efficacy at rat alpha4beta2 nACHR by rubidium efflux assay. The test is classed as functional.
A short description of test [3]: Selectivity for rat alpha-4-beta-2 nACHR over alpha3beta4 nACHR expressed in human HEK293 cells. The test is classed as cell-based. The gist of the method:
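Ki ratio (α3β4/α4β2), taken from competition binding Ki values measured on membrane homogenates of stably transfected cells expressing the respective nAChR subtypes.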

Test [4] has as its target T2, Neuronal acetylcholine receptor; alpha3/beta4 (Rattus norvegicus, UniProt P04757+P12392). Nature of the test: Displacement of [3H]epibatidine from rat alpha3beta4 nACHR expressed in human HEK293 cells. The test is classed as cell-based. The gist of the method:
(§1)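 Competition binding in membrane homogenates of stably transfected cells expressing each nAChR subtype, with Ki values derived from displacement.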

Test [5] addresses T3, Neuronal acetylcholine receptor; alpha4/beta4 (Rattus norvegicus, UniProt P09483+P12392). The test can be described thus: Displacement of [3H]epibatidine from rat alpha-4-beta-4 nACHR expressed in human HEK293 cells. The test is classed as cell-based. The gist of the method:
as §1
(In general: In a radioligand displacement assay an active substance lowers the binding of a labelled ligand.)

Test [6] deals with T4, Neuronal acetylcholine receptor; alpha4/beta2 (Rattus norvegicus, UniProt P09483+P12390). Nature of the test: Displacement of [3H]epibatidine from rat forebrain alpha4beta2 nACHR. The gist of the method: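 Competition binding was run on rat forebrain membrane homogenates.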
Test [7] addresses T5, Neuronal acetylcholine receptor; alpha2/beta2 (Rattus norvegicus, UniProt P12389+P12390). The test can be described thus: Displacement of [3H]epibatidine from rat alpha-2-beta-2 nACHR expressed in human HEK293 cells. The test is classed as cell-based. A digest of the protocol: as §1
In test [8] the target is T6, Neuronal acetylcholine receptor; alpha2/beta4 (Rattus norvegicus, UniProt P12389+P12392). Nature of the test: Displacement of [3H]epibatidine from rat alpha-2-beta-4 nACHR expressed in human HEK293 cells. The test is classed as cell-based. A digest of the protocol: as §1
Test [9] concerns the target T5, Neuronal acetylcholine receptor; alpha2/beta2. Nature of the test: Displacement of [3H]epibatidine from rat alpha2beta2 nACHR expressed in human HEK293 cells at 10 uM. The test is classed as cell-based.
Test [10] concerns the target T6, Neuronal acetylcholine receptor; alpha2/beta4. Nature of the test: Displacement of [3H]epibatidine from rat alpha-2-beta-4 nACHR expressed in human HEK293 cells at 10 uM. Format: cell-based.
For test [11], the target named is Neuronal acetylcholine receptor; alpha3/beta2 (Rattus norvegicus, UniProt P04757+P12390). Nature of the test: Displacement of [3H]epibatidine from rat alpha-3-beta-2 nACHR expressed in human HEK293 cells at 10 uM. The test is classed as cell-based.
The target in test [12] is T2, Neuronal acetylcholine receptor; alpha3/beta4. Nature of the test: Displacement of [3H]epibatidine from rat alpha-3-beta-4 nACHR expressed in human HEK293 cells at 10 uM. Format: cell-based.
Test [13] deals with T4, Neuronal acetylcholine receptor; alpha4/beta2. The test can be described thus: Displacement of [3H]epibatidine from rat alpha-4-beta-2 nACHR expressed in human HEK293 cells at 10 uM. Format: cell-based.
In test [14] the target is T3, Neuronal acetylcholine receptor; alpha4/beta4. The test can be described thus: Displacement of [3H]epibatidine from rat alpha-4-beta-4 nACHR expressed in human HEK293 cells at 10 uM. The test is classed as cell-based.
Test [15] in a line: Displacement of [3H]epibatidine from rat […] nACHR expressed in human HEK293 cells at 10 uM. The test is classed as cell-based.
Test [16] addresses T1, Neuronal acetylcholine receptor; alpha4/beta2 (Rattus norvegicus). Nature of the test: Inhibition of nicotine-stimulated response at rat alpha-4-beta-2 nACHR at 100 uM. Format: functional.

T4 sequence (P09483 whole entry): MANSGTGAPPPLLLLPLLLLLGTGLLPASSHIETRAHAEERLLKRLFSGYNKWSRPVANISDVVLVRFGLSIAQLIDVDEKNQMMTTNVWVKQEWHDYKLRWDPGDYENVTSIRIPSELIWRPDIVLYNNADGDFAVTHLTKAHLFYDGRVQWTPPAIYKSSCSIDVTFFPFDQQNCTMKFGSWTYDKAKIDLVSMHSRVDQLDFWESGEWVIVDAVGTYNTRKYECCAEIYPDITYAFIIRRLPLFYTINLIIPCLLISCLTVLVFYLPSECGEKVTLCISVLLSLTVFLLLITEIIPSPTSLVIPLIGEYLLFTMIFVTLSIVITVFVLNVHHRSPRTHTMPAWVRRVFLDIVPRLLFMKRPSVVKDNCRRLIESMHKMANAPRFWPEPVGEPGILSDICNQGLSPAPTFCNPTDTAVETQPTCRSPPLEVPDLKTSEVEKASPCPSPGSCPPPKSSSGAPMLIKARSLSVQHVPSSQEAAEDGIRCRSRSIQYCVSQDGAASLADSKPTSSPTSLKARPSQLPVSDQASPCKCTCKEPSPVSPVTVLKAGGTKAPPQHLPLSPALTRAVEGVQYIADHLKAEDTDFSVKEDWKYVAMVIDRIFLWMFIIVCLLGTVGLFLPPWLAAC
T4 sequence (P12390 whole entry): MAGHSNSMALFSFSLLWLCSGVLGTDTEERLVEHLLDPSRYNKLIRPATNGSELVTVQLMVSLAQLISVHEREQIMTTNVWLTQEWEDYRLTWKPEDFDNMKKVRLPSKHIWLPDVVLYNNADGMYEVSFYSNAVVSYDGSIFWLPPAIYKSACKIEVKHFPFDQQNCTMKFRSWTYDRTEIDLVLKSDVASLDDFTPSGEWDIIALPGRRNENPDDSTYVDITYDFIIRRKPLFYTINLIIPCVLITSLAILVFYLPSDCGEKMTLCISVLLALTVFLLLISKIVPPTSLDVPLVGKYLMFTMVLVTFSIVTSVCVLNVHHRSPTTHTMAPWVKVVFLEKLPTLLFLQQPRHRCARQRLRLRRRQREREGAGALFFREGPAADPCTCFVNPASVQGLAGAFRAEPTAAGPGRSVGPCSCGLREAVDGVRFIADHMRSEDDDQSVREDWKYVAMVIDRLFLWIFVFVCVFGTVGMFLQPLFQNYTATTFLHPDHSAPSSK
T3 sequence (P09483 whole entry): as the sequence (P09483 whole entry) above
T3 sequence (P12392 whole entry): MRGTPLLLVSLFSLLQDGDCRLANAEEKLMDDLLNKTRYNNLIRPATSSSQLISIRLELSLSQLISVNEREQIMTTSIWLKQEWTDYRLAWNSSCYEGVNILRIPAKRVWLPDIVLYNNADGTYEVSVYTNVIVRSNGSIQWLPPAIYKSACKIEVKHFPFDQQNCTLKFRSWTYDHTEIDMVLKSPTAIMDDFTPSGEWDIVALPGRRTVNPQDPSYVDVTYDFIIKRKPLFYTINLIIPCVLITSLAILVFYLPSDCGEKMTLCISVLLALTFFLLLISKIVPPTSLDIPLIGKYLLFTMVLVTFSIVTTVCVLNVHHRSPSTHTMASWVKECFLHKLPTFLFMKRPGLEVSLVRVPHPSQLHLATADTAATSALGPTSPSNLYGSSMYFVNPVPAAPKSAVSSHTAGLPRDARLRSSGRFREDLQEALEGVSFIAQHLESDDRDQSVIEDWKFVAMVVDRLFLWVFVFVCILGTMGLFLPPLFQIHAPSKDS
T2 sequence (P04757 whole entry): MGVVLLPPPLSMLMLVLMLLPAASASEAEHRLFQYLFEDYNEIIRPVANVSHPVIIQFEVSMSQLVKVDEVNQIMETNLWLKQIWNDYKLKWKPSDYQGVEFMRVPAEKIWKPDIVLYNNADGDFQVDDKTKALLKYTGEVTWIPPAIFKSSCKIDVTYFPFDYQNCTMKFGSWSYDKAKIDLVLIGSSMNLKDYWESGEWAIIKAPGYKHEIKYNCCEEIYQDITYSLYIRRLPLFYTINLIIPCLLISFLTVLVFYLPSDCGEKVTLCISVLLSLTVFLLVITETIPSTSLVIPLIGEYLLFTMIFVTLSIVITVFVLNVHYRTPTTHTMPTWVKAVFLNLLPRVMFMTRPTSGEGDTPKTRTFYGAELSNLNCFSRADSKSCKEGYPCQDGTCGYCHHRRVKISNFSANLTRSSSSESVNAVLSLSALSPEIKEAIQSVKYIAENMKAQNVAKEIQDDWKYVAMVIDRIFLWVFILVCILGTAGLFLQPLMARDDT
T2 sequence (P12392 whole entry): as the sequence (P12392 whole entry) above
Chain of Neuronal acetylcholine receptor; alpha3/beta2 (P04757 whole entry): as the sequence (P04757 whole entry) above
Chain of Neuronal acetylcholine receptor; alpha3/beta2 (P12390 whole entry): as the sequence (P12390 whole entry) above
T5 sequence (P12389 whole entry): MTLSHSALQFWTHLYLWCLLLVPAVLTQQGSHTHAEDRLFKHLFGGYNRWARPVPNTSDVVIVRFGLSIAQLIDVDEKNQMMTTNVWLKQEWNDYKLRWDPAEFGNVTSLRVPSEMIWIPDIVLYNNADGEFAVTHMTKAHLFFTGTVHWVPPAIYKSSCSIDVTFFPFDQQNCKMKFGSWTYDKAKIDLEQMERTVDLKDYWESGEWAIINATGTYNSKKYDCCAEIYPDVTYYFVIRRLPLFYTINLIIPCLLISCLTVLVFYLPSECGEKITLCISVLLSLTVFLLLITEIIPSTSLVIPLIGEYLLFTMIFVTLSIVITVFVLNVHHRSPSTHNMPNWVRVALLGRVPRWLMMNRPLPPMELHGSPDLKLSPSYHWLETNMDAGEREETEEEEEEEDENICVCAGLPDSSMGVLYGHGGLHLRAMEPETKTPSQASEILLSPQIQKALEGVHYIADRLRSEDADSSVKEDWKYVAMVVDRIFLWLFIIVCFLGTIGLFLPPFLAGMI
T5 sequence (P12390 whole entry): as the sequence (P12390 whole entry) above
T6 sequence (P12389 whole entry): as the sequence (P12389 whole entry) above
T6 sequence (P12392 whole entry): as the sequence (P12392 whole entry) above

Take `CN1CCC[C@H]1c1cccnc1`: the Emax in test [1] and in test [2] was 100% in each case.
As for `Cc1ccc(-c2ccc3n(c2=O)CC2CNCC3C2)s1` (single isomer, unassigned), the Ratio in [3] stood at 59.
With `O=c1cccc2n1C[C@@H]1CNC[C@H]2C1` [CYTISINICLINE], the inhibition constant (Ki) came out at 0.217 µM in test [4]; 0.0021 µM in [5]; 0.00192 µM in test [6]; 0.00107 µM in [7]; 0.00541 µM in test [8]. For the same compound, the Ratio in [3] was found to be 144.
As for `O=c1ccccn1CC1CCCNC1` (centres undefined), the Ki turned out to be 4.63 µM in test [9]; 159 µM in test [10]; 18.7 µM in test [11]; 535 µM in [12]; 1.78 µM in [13]; 5.55 µM in test [14]. This compound yielded a Ki in test [15] of 253 µM.
As for `COC(=O)[C@H]1C2CNCC(C2)c2cccc(=O)n21` (single isomer, unassigned), the Ratio in test [3] is 13.
For the compound `O=c1ccccn1CC1CCCN(Cc2ccccc2)C1` (centres undefined), the inhibition constant (Ki) amounted to 100 µM in test [9]; 91 µM in test [10]; 4.3 µM in test [11]; 83 µM in [12]; 0.54 µM in test [13]; 1.4 µM in test [14]. Further, the Ki in test [15] came out at 54 µM.
The compound `O=c1cc(CO)cc2n1CC1CNCC2C1` (racemic) had a Ki in test [6] of 0.038 µM. The Ratio in test [3] was 909. The compound also gave an inhibition in [16] above 50%.
On to `O=c1ccccn1CC1CCNCC1`, for which the inhibition constant Ki came out at 80 µM in test [10]; 12 µM in test [11]; 750 µM in test [12]; 1.6 µM in [13]; 5.4 µM in test [14]; 87 µM in test [15].
With `C=Cc1ccc2n(c1=O)CC1CNCC2C1` (single isomer, unassigned), the Emax in test [2] amounted to 22%.
Consider `CCC(=O)[C@H]1C2CNCC(C2)c2cccc(=O)n21` (single isomer, unassigned), for which the Ratio in test [3] turned out to be 18.
Same read-out and setting: with `O=c1c(-c2ccc(F)cc2)ccc2n1CC1CNCC2C1` (single isomer, unassigned) the figure was 157; with `CCCCc1ccc(-c2ccc3n(c2=O)CC2CNCC3C2)cc1` (single isomer, unassigned), 17.
`O=c1ccccn1CC1CCN(Cc2ccccc2)CC1`: the inhibition constant (Ki) in test [9] was 26 µM; in test [10], 440 µM; in [11], 7.3 µM; in test [12] it was 620 µM; in test [13], 1.3 µM; in test [14], 4.5 µM. Further, the Ki in test [15] turned out to be 470 µM.
Turning to `CN1CCCC(Cn2ccccc2=O)C1` (centres undefined), the Ki amounted to 19 µM in test [9]; 180 µM in test [10]; 6 µM in [11]; 160 µM in test [12]; 0.98 µM in [13]; 2.6 µM in [14]. In addition, the affinity in test [15], expressed as Ki, was 76 µM.
Consider `Cc1cc2n(c(=O)c1)CC1CNCC2C1` (racemic), for which the affinity in [6] corresponds to a Ki of 0.02 µM. Moreover, the Ratio in test [3] was determined as 3530. The inhibition in test [16] was above 50%.
